Test results published in ChEMBL document CHEMBL1165965, “Synthesis and structure-activity relationships of 1,2,3,4-tetrahydropyrido[2,3-b]pyrazines as potent and selective inhibitors of the anaplastic lymphoma kinase” (Bioorg Med Chem, 2010).

Columns and labels:
[1] = biological target: cAMP-dependent protein kinase catalytic subunit beta (Homo sapiens) (UniProt P22694); experiment: Inhibition of PKAC-beta at 1 uM
[2] = biological target: Serine/threonine-protein kinase SIK3 (Homo sapiens) (UniProt Q9Y2K2); experiment: Inhibition of QSK at 1 uM
[3] = biological target: SRSF protein kinase 2 (Homo sapiens) (UniProt P78362); experiment: Inhibition of SRPK2 at 1 uM
[4] = biological target: T1, Serine/threonine-protein kinase 4 (Homo sapiens) (UniProt Q13043); experiment: Inhibition of MST1 at 1 uM
T1 sequence (whole entry): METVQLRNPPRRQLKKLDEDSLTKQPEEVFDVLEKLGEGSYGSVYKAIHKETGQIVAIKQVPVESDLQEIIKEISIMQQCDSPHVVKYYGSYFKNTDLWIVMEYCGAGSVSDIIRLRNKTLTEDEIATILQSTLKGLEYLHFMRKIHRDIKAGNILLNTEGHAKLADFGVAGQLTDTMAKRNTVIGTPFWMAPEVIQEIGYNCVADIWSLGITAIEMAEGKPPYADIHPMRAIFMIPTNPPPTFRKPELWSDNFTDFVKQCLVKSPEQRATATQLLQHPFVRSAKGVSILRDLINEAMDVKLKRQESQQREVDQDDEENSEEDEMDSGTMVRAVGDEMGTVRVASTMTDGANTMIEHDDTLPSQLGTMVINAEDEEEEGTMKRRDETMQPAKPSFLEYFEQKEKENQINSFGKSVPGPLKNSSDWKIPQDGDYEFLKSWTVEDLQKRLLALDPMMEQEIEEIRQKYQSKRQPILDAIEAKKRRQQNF

[5] = biological target: Cyclin-dependent kinase 14 (Homo sapiens) (UniProt O94921); experiment: Inhibition of PFTK1 at 1 uM
[6] = biological target: Wee1-like protein kinase 2 (Homo sapiens) (UniProt P0C1S8); experiment: Inhibition of WEE2 at 1 uM
[7] = biological target: Serine/threonine-protein kinase RIO2 (Homo sapiens) (UniProt Q9BVS4); experiment: Inhibition of RIOK2 at 1 uM
[8] = biological target: Mitogen-activated protein kinase 7 (Homo sapiens) (UniProt Q13164); experiment: Inhibition of ERK5 at 1 uM
[9] = biological target: T2, Phosphatidylinositol 4,5-bisphosphate 3-kinase catalytic subunit delta isoform (Homo sapiens) (UniProt O00329); experiment: Inhibition of PIK3CD at 1 uM
T2 sequence (whole entry): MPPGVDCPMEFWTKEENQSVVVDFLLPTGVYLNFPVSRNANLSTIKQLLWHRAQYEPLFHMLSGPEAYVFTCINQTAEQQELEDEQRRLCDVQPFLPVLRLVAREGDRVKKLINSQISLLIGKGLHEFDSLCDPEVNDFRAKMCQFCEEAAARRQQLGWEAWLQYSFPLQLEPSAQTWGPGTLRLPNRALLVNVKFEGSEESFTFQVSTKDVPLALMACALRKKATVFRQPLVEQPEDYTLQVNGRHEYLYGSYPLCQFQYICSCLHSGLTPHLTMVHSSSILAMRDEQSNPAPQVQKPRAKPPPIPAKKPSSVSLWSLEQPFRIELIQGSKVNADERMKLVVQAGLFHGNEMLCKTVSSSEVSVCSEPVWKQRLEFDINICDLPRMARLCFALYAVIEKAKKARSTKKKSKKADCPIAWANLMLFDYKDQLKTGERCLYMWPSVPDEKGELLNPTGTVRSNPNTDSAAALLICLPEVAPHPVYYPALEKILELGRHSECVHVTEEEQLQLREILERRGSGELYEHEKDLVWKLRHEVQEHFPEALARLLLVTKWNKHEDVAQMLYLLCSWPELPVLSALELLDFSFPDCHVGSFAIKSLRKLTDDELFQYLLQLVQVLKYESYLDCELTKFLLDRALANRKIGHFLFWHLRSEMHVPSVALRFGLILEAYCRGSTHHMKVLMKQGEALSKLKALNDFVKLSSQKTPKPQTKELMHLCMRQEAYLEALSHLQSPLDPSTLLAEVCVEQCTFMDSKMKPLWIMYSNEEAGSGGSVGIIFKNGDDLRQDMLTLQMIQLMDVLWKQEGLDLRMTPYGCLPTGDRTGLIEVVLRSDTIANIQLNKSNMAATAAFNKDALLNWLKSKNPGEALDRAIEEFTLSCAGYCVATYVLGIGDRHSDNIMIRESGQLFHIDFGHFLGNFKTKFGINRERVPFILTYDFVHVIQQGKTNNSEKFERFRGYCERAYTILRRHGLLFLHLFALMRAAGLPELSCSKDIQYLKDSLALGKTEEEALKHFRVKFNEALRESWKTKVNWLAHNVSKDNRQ

[10] = biological target: Microtubule-associated serine/threonine-protein kinase 1 (Homo sapiens) (UniProt Q9Y2H9); experiment: Inhibition of MAST1 at 1 uM
[11] = biological target: ALK tyrosine kinase receptor (Homo sapiens, UniProt Q9UM73); experiment: Inhibition of ALK phosphorylation in human Karpas-299 cells by immunoblotting and ELISA; format: cell-based
Procedure, shortened: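 Karpas-299 cells were treated with compound, then lysed in Tris pH 7.5 / 1% Triton X-100 buffer containing phosphatase and protease inhibitors, briefly sonicated and cleared. For immunoblots, SDS–PAGE was probed with phospho-NPM-ALK(Y664) or total ALK antibodies and bands were quantified by ECL. For ELISA, lysates were captured overnight at 4 °C on anti-ALK, detected with anti-phospho-ALK(Y664) plus AP secondary, and read by 4-MeUP fluorescence.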

Sequence of Serine/threonine-protein kinase SIK3 (Homo sapiens) (Q9Y2K2 whole entry, looked up): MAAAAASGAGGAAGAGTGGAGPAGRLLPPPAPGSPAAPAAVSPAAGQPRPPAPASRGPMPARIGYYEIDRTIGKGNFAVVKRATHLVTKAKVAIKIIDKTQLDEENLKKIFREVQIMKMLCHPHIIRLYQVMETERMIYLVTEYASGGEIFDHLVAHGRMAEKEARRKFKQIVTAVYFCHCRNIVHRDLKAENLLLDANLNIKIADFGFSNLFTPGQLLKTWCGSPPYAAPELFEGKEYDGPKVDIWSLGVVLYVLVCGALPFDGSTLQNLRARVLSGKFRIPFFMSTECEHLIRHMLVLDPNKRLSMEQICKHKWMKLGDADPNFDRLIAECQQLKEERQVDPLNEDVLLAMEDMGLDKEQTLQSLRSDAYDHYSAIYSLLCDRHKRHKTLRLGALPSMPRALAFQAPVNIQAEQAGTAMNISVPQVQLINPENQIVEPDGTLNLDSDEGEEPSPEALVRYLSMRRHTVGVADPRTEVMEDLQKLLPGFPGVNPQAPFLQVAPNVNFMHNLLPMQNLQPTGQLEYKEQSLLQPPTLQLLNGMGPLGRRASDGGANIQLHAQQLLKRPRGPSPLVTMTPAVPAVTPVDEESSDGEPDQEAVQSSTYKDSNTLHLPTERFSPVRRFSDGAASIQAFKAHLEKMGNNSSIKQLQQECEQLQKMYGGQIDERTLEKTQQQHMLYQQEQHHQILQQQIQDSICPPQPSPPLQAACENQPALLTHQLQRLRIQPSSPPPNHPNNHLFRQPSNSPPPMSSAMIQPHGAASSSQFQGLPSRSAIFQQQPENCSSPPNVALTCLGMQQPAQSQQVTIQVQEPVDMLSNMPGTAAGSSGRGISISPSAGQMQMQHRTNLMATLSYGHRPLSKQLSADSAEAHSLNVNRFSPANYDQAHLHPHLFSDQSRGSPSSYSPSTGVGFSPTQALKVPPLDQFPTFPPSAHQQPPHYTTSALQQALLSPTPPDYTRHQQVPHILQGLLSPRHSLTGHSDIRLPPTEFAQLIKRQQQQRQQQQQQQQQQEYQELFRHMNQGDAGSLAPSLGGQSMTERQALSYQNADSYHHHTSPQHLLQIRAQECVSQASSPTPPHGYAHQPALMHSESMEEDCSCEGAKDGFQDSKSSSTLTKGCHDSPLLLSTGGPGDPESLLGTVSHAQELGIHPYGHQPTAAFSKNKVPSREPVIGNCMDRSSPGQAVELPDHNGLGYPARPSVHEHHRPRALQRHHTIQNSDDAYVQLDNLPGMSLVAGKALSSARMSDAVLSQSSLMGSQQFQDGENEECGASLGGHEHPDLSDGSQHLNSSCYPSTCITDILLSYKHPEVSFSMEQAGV
Sequence of ALK tyrosine kinase receptor (Q9UM73 whole entry): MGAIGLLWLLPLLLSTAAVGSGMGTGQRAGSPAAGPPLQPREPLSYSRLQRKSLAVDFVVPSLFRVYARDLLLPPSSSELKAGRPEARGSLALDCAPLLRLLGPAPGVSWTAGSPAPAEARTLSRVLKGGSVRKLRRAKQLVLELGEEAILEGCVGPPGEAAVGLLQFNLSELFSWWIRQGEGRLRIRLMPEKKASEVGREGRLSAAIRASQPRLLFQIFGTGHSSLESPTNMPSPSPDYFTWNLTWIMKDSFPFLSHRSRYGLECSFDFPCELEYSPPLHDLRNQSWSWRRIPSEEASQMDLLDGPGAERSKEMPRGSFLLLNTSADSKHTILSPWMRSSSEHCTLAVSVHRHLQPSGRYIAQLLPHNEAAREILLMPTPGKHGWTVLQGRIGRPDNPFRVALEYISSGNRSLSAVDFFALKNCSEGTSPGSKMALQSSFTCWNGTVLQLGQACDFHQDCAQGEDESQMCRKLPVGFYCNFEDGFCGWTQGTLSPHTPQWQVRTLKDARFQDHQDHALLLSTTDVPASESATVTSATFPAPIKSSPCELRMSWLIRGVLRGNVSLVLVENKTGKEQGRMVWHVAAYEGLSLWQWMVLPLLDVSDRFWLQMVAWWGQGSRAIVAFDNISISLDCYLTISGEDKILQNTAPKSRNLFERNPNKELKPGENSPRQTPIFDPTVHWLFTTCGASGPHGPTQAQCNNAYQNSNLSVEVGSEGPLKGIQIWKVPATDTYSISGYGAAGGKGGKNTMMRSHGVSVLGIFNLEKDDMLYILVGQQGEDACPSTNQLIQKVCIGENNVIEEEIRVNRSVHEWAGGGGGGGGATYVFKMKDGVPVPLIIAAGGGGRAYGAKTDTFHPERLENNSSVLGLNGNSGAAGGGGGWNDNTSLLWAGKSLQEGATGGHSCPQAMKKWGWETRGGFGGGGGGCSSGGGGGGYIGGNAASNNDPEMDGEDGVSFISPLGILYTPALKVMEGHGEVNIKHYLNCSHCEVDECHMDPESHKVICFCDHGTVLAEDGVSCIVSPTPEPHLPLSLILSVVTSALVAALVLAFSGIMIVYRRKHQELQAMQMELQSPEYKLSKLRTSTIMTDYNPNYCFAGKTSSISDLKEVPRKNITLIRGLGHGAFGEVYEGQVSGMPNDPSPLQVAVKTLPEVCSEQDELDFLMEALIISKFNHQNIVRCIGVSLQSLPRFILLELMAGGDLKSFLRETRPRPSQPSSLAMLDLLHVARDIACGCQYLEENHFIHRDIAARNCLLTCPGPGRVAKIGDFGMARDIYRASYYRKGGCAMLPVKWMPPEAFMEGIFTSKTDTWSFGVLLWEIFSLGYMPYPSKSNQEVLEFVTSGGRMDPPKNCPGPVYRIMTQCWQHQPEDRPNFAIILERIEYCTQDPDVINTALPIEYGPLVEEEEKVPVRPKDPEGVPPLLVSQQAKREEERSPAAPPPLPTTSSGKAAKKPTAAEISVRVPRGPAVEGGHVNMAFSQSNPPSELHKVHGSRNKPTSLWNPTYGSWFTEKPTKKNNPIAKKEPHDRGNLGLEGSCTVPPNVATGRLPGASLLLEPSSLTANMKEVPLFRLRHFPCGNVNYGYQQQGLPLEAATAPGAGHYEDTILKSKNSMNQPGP
Sequence of Cyclin-dependent kinase 14 (Homo sapiens) (O94921 whole entry): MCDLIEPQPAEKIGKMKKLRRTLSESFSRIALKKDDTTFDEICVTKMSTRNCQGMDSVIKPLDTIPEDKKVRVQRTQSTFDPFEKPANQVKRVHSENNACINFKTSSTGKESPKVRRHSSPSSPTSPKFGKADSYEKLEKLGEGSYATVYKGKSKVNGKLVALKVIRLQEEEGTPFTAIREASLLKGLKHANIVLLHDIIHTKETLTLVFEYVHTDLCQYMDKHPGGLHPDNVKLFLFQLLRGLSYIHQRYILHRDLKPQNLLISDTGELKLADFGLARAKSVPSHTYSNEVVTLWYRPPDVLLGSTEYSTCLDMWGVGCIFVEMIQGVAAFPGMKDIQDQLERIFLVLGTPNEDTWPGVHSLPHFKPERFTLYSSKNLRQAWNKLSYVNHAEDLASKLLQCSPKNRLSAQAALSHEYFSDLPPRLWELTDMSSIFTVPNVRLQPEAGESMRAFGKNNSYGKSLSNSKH
Sequence of Wee1-like protein kinase 2 (Homo sapiens) (P0C1S8 whole entry, looked up): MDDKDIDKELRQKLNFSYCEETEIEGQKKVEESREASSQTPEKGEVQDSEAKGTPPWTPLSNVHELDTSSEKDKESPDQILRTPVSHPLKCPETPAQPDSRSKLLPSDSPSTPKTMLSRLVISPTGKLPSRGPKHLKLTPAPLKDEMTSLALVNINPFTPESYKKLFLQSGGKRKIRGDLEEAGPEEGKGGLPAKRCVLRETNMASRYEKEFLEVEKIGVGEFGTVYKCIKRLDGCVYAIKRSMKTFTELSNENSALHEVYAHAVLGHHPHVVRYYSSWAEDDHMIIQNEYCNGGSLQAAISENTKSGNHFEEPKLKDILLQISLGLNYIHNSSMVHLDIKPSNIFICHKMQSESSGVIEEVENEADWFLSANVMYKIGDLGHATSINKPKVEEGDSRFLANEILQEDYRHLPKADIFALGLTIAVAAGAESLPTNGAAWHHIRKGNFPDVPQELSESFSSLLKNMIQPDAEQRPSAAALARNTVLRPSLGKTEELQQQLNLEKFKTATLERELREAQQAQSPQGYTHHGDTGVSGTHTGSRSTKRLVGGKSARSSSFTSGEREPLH
Sequence of SRSF protein kinase 2 (Homo sapiens) (P78362 whole entry, looked up): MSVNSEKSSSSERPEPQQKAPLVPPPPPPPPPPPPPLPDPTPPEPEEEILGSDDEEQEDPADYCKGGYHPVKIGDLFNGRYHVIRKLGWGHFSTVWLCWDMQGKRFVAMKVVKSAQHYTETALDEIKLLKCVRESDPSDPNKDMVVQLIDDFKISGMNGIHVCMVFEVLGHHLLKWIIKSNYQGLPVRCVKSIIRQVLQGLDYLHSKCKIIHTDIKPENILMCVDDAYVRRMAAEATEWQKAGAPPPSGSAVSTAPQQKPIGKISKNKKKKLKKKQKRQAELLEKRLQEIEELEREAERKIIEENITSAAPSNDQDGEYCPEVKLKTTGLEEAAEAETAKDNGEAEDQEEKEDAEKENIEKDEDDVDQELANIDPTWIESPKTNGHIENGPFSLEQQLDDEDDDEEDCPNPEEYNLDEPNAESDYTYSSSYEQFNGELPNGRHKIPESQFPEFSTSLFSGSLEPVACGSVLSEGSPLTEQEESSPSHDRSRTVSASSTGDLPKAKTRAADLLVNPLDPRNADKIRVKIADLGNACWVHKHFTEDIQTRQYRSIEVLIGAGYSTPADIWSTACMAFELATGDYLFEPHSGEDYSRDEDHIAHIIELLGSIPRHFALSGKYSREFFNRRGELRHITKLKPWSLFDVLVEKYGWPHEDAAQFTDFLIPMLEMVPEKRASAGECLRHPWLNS

Row | SMILES | inhibition [1] | inhibition [2] | inhibition [3] | inhibition [4] | inhibition [5] | inhibition [6] | inhibition [7] | inhibition [8] | inhibition [9] | inhibition [10] | IC50 [11]
1 | CN1CCN(c2ccc(-c3cnc4c(c3)N(Cc3cc(Cl)ccc3C(F)(F)F)CCN4)cn2)CC1 | < 50% | < 50% | < 50% | < 50% | < 50% | < 50% | < 50% | < 50% | < 50% | < 50% | 
2 | FC(F)(F)c1ccc(Cl)cc1CN1CCNc2ncc(-c3ccnc(N4CCNCC4)c3)cc21 | < 50% | < 50% | < 50% | 73% | < 50% | < 50% | < 50% | < 50% | < 50% | < 50% | 150 nM
3 | CC(=O)N1CCN(c2cc(-c3cnc4c(c3)N(Cc3cc(Cl)ccc3C(F)(F)F)CCN4)ccn2)CC1 | < 50% | < 50% | < 50% | < 50% | < 50% | < 50% | < 50% | < 50% | < 50% | < 50% | 250 nM
4 | CN1CCN(c2ccc(-c3cnc4c(c3)N(Cc3cc(F)ccc3F)CCN4)cn2)CC1 | < 50% | < 50% | < 50% | < 50% | < 50% | < 50% | < 50% | < 50% | < 50% | < 50% | 200 nM
5 | CN1CCN(c2ccc(-c3cnc4c(c3)N(Cc3c(F)ccc(F)c3Cl)CCN4)cn2)CC1 | < 50% | < 50% | < 50% | < 50% | < 50% | < 50% | < 50% | < 50% | < 50% | < 50% | 
6 | CN1CCN(c2ccc(-c3cnc4c(c3)N(Cc3cc(Cl)ccc3Cl)CCN4)cn2)CC1 | < 50% | < 50% | < 50% | < 50% | < 50% | < 50% | < 50% | < 50% | < 50% | < 50% | 

Next, values leading:

Row | inhibition [1] | inhibition [2] | inhibition [3] | inhibition [4] | inhibition [5] | inhibition [6] | inhibition [7] | inhibition [8] | inhibition [9] | inhibition [10] | IC50 [11] | SMILES
7 | < 50% |  |  |  |  |  |  |  |  |  |  | O=C(O)c1ccc(-c2cnc3c(c2)N(Cc2cc(Cl)ccc2C(F)(F)F)CCN3)cc1
8 | < 50% |  |  |  |  |  |  |  |  |  | 250 nM | O=C(c1ccc(-c2cnc3c(c2)N(Cc2cc(Cl)ccc2C(F)(F)F)CCN3)cc1)N1CCC(N2CCCC2)CC1
9 | < 50% |  |  |  |  |  |  |  |  |  | 450 nM | COC1CCN(C(=O)c2ccc(-c3cnc4c(c3)N(Cc3cc(Cl)ccc3C(F)(F)F)CCN4)cc2)CC1
10 | < 50% |  |  |  |  |  |  |  |  |  |  | O=C(c1ccc(-c2cnc3c(c2)N(Cc2cc(Cl)ccc2C(F)(F)F)CCN3)cc1)N1CCCCC1
